Screening results as filed in PubChem.
Rows were chosen to be rich in hits. Some 2.4% of all compounds tested hit in one or more screens of this group.
HSV augment: HSV replication enhancement; HSV replication augmentation in cells, fold increase; maximum fold increase; 0.005% of 220,000 active; AID 1956; in the data active = maximum fold increase above about 1.5; inconclusive = no clear call, values can overlap the other calls; tested in PC3 cells
b-catenin transl: beta-catenin nuclear translocation modulation; HeLa beta-catenin nuclear translocation, immunofluorescence imaging; nuclear translocation activity, % at 5 µM; 0.3% of 190,000 active; AID 1665;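 active = nuclear translocation activity above 50% at 5 µM, with a well cell count of 50 or more; inconclusive = wells under 50 cells across six images, flagged as toxic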;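 also: per-cell ratio of nuclear to cytoplasmic median beta-catenin stain intensity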
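Test system: human HeLa cells, endogenous beta-catenin. Times: 24 h compound exposure, 37°C. Measured by: beta-catenin immunofluorescence imaging with DAPI.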
INS promoter inh: TRM-6 insulin promoter activity inhibition. TRM-6 cells (human fetal islet line), insulin promoter-eGFP reporter, imaging; reporter expression induced with tamoxifen. inhibition, % at 2 µM. 0.9% of 130,000 active. AID 1273;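 active = inhibition above the mean plus 3 SD, with well images judged a real hit on visual review, cut at about 60% in these data, passing the limit was not always enough; inconclusive = inhibition over the cutoff but images rejected on review; inactive = inhibition not above the cutoff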
MT stabilizer: microtubule stabilizers in HeLa cells; HeLa tubulin immunostaining HCS, 24 h; share of cells brighter than vehicle mean+2SD; % tubulin-high responders, % at 10 µM; 0.83% of 200,000 active; AID 2205;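 active = plate Z-score above 3 for both tubulin-high and condensed-nucleus cell shares, with cell loss under 80%, at 10 µM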;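 also: anti alpha tubulin signal scored within the nucleus-defined area of each cell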
ROMK primary: modulators of human ROMK potassium channel; 2% of 130,000 active; P48048; B-score at 10 µM; AID 1918; Tet-inducible ROMK, thallium flux fluorescence; actives lie on both sides;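 active = signal ratio slope over the read window, or its plate-corrected B-score, at least 3 SD from the plate mean, either direction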;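 also: B-score of the F/F0 ratio slope over 7 to 12 s after thallium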
Target sequence (P48048 whole entry, looked up): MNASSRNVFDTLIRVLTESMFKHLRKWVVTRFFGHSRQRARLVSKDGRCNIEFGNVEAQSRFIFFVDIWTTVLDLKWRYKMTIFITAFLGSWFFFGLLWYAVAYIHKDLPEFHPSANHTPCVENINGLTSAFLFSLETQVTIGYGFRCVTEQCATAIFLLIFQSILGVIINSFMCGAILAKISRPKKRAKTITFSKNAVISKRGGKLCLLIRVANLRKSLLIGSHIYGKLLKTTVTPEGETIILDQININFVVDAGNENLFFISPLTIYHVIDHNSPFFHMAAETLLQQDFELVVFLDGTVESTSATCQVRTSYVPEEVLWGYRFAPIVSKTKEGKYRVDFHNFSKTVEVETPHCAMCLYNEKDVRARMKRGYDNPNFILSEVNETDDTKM
ROMK hit retest: retested hit modulating human ROMK potassium channel | shares compounds with ROMK primary | ROMK thallium flux, fluorescence ratio; stronger effect = lower value | 54% of 3,000 active | normalized thallium flux (F/F0 slope) at 10 µM;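 active = Flux at 10 µM at least 3 SD below or above vehicle control mean in one or both replicates; inconclusive = no clear call, values can overlap the other calls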
A number is an active result.

CCOC(=O)c1cc2cc(OC)ccc2[nH]1 was read as HSV augment inactive, b-catenin transl inactive, INS promoter inh inactive, MT stabilizer inactive, ROMK primary inactive and ROMK hit retest inactive.
For CCCCCCCCCC[n+]1cccc2c3ccccc3ccc21 the results were HSV augment inactive, INS promoter inh inactive, MT stabilizer inactive and ROMK hit retest 0.035.
O=C(NCCC1=CCCCC1)C(=O)NCc1ccccc1 was read as HSV augment inactive, b-catenin transl inactive, MT stabilizer inactive, ROMK primary 1.2 and ROMK hit retest inactive.
CC(C)Nc1nc(NC(C)C)nc(SCCOC(=O)Nc2ccc(Cl)cc2Cl)n1 was read as HSV augment inactive, b-catenin transl inactive, INS promoter inh inactive, MT stabilizer inactive and ROMK primary inactive.
For CCS(=O)(=O)N1CCC(C(=O)NCc2ccc(OC)cc2)CC1 the results were HSV augment inactive, b-catenin transl inactive, INS promoter inh inactive, MT stabilizer inactive and ROMK primary inactive.
`c1ccc(CCNc2ncnc3ccccc23)cc1` gave HSV augment inactive, b-catenin transl inactive, MT stabilizer inactive, ROMK primary -3.7 and ROMK hit retest inactive.
COc1cc(/C=C(\C#N)C(=O)Nc2cccnc2)ccc1OC(C)C was read as b-catenin transl inactive and MT stabilizer inactive.
Screening C=CC[n+]1c(-c2ccc(Cl)cc2Cl)csc1Nc1c(C)n(C)n(-c2ccccc2)c1=O returned HSV augment inactive, b-catenin transl inactive, MT stabilizer inactive and ROMK primary inactive.
Screening CCOc1ccc2oc(C(=O)OC(C(=O)NC(N)=O)C(C)C)c(C)c2c1 (stereo unspecified) returned HSV augment inactive, b-catenin transl inactive and ROMK primary inactive.
CCOc1cccc(NC(=O)CSc2nc(C)c3c(c2C#N)CCCC3)c1 was read as HSV augment inactive, b-catenin transl inactive, INS promoter inh inactive, MT stabilizer inactive and ROMK hit retest inactive.
For O=C(Nc1cc(Sc2nc3ccccc3s2)cc([N+](=O)[O-])c1)c1cccc(F)c1F the results were HSV augment inactive and MT stabilizer inactive.
C/C=C/c1c(F)c(F)c(Oc2ccc(C(=O)O)cc2)c(F)c1F was read as HSV augment inactive, b-catenin transl inactive, INS promoter inh inactive, MT stabilizer inactive, ROMK primary 3.8 and ROMK hit retest inactive.
For Cc1nc2ccc(F)cc2cc1C(=O)NC(C)C the results were HSV augment inactive, b-catenin transl inactive and MT stabilizer inactive.
For Oc1ccc(/C=N/NC(=S)N/N=C/c2ccc(O)cc2)cc1 the results were HSV augment inactive, b-catenin transl inactive, INS promoter inh inactive, MT stabilizer inactive, ROMK primary 3.3 and ROMK hit retest inactive.
Screening COc1cnc(-c2ccccn2)nc1Sc1ccc(C)cc1 returned HSV augment inactive, b-catenin transl inactive, INS promoter inh inactive, MT stabilizer inactive, ROMK primary -4.44 and ROMK hit retest inconclusive.
Screening COc1cccc(-c2nn(-c3ccccc3)cc2CN2CCCO2)c1 returned HSV augment inactive, b-catenin transl inactive, INS promoter inh inactive, MT stabilizer inactive and ROMK primary inactive.
Screening O=c1c2ccccc2oc2ccc(-c3ccc4[nH]ccc4c3)cc12 returned HSV augment inactive.
CN(CC1CCCO1)S(=O)(=O)c1ccc(C(=O)Nc2nc(-c3ccccn3)cs2)cc1 (stereo unspecified) was read as HSV augment inactive, b-catenin transl inactive, MT stabilizer inactive and ROMK hit retest inactive.
Cc1nc2c3ccccc3n(CCN3CCCCC3)c2s1 was read as b-catenin transl inactive, INS promoter inh inactive and MT stabilizer inactive.
For CCOc1ccccc1CNc1nc2nc3c(c(=O)n2[nH]1)CCC3 the results were HSV augment inactive, b-catenin transl inactive, INS promoter inh inactive, MT stabilizer inactive and ROMK hit retest inactive.
CC(=O)c1cc2ccc(O)cc2oc1=O was read as HSV augment inactive, b-catenin transl inactive, ROMK primary -6.4 and ROMK hit retest 0.05.
O=S(=O)(Nc1ccc2c(c1)nc1n2CCN(Cc2ccccc2)C1)c1ccc(Cl)cc1 was read as HSV augment inactive, b-catenin transl inactive and MT stabilizer 30.1.
`COc1ccc(C2OC(=O)CC2C(=O)NCc2ccccc2Cl)cc1OC` (stereo unspecified) gave HSV augment inactive, b-catenin transl inactive, INS promoter inh inactive, MT stabilizer inactive, ROMK primary -10.3 and ROMK hit retest inactive.
`O=C(NCc1cccnc1)c1ccccc1[N+](=O)[O-]` gave HSV augment inactive, b-catenin transl inactive, INS promoter inh inactive and MT stabilizer inactive.
Screening O=C(/C(=C/c1ccccc1)c1ccccc1)N1CCCCC1 returned HSV augment inactive, b-catenin transl inactive, INS promoter inh inactive and MT stabilizer inactive.
For CCOC(=O)c1c(CSc2ccccc2)n(C)c2cc(Br)c(OCC(O)CNC(CO)(CO)CO)cc12 (stereo unspecified) the results were HSV augment inactive, b-catenin transl inactive, INS promoter inh inactive, MT stabilizer inactive, ROMK primary -5.2 and ROMK hit retest 0.056.
For COCCn1cnnc1SCC(=O)c1ccc(S(=O)(=O)N2CCCC2)cc1 the results were HSV augment inactive, b-catenin transl inactive and MT stabilizer inactive.
For c1coc(-c2nn3c(-c4ccco4)nnc3s2)c1 the results were b-catenin transl inactive, MT stabilizer inactive and ROMK primary inactive.
`CCCCc1cc(=O)oc2cc(C)cc(O)c12` gave HSV augment inactive, b-catenin transl inactive, INS promoter inh inactive, MT stabilizer inactive and ROMK hit retest 0.0542.
Screening CCOc1ccc(C(=O)C(CCC(CN(C)C)C(=O)c2ccc(OCC)cc2)CN(C)C)cc1 (stereo unspecified) returned HSV augment inactive, b-catenin transl inactive and MT stabilizer inactive.
`CC(C)(C)NC(=O)C(c1cccs1)N(C(=O)c1csnn1)c1ccccc1F` (stereo unspecified) gave HSV augment inactive, b-catenin transl inactive, MT stabilizer inactive and ROMK primary inactive.
For c1ccc2c(-c3cc(C4CCNCC4)[nH]n3)cccc2c1 the results were HSV augment inactive, b-catenin transl inactive, INS promoter inh inactive, MT stabilizer inactive, ROMK primary -4.4 and ROMK hit retest 0.064.
CCN(CC)S(=O)(=O)c1cc(C(=O)OCC(=O)Nc2cccc(C)c2C)ccc1F was read as HSV augment inactive, b-catenin transl inactive, INS promoter inh inactive and MT stabilizer inactive.
For COC(=O)C1C(c2ccccc2)C(C(=O)O)C1c1ccccc1 (stereo unspecified) the results were HSV augment inactive, b-catenin transl inactive, INS promoter inh inactive, MT stabilizer inactive, ROMK primary inactive and ROMK hit retest inactive.
